In ChEMBL document CHEMBL1641469, “New Hedgehog/GLI signaling inhibitors from Excoecaria agallocha” (Bioorg Med Chem Lett, 2011) one finds IC50 and inhibition data, which are given here for 8 compounds.

In general, IC50 refers to the concentration that inhibits the measured activity by half.

Test [1] in a line: Inhibition of human HH/Gli1-mediated transcriptional activity in tetracycline-treated human HaCaT cells treated after 12 hrs of tetracycline addition by luciferase reporter gene assay. The format is cell-based. In outline: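 HaCaT cells carrying a GLI1-driven luciferase construct, seeded at 2 × 10⁵ cells per well; compounds added 12 h after tetracycline induction; luciferase activity and cell viability read at the same time point.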
A general note: In a reporter assay the amount or activity of a reporter protein is the signal.

Test [2] concerns PANC-1. In words: Cytotoxicity against human PANC1 cells after 24 hrs by FMCA method. It counts as functional, cell-based. Particulars: PANC-1, 24 h. The method in brief:
(§1)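 Cells (PANC1, DU145, C3H10T1/2) exposed to compounds in 0.05% DMSO; viability measured, n = 3; IC50 values derived from concentration–response.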

For the next test, the system named is DU-145. In words: Cytotoxicity against human DU145 cells after 24 hrs by FMCA method. The format is functional, cell-based. Particulars: DU-145, 24 h. The method in brief:
as §1

Test [3] can be described thus: Cytotoxicity against mouse C3H10T1/2 cells after 24 hrs by FMCA method. Particulars: C3H 10T1/2, 24 h. It counts as functional, cell-based. In outline: as §1
Test [4] has as its system PANC-1. The test is described as follows: Inhibition of human HH/Gli1-mediated expression of PTCH in human PANC1 cells by Western blot analysis. The format is cell-based. In outline: (§2)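 PANC1 cells treated, then full, cytosolic and nuclear fractions prepared; GLI1, PTCH and BCL2 protein levels assessed by Western blotting.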
In general terms: In western blotting, separated proteins are transferred to a membrane and probed.

The subject of test [5] is PANC-1. In words: Inhibition of human HH/Gli1-mediated expression of BCL-2 in human PANC1 cells by Western blot analysis. The format is cell-based. In outline: as §2
The test system of test [6] is PANC-1. The test is described as follows: Inhibition of human HH/Gli1-mediated induction of nuclear Gli1 level in human PANC1 cells at 1.6 uM by Western blot analysis. It counts as cell-based. In outline: as §2
For test [7], the system named is PANC-1. In words: Inhibition of human HH/Gli1-mediated PTCH mRNA expression in human PANC1 cells at 0.7 to 1.4 uM by RT-PCR analysis. The format is cell-based. In outline:
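PANC1 cells treated in 0.05% DMSO; Ptch mRNA quantified by RT-PCR with GAPDH as internal control; n = 3.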

In test [8] the test system is PANC-1. The test is described as follows: Inhibition of human HH/Gli1-mediated PTCH mRNA expression in human PANC1 cells transfected with Smo siRNA at 0.7 to 1.4 uM by RT-PCR analysis. The format is cell-based. In outline: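 PANC1 cells transfected with Smo siRNA (non-targeting siRNA at same concentration as control), Smo depletion confirmed by Western blot; treated cells then assayed for Ptch mRNA by real-time quantitative RT-PCR.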

[9] abbreviates: Homo sapiens, HaCaT, 12 h, read-out: IC50.

Active and inactive are the calls of the source. No cut-off for these calls is given here.

Regarding `COc1ccc(-c2oc3cc(O)cc(O)c3c(=O)c2O[C@@H]2O[C@@H](C)[C@H](O)[C@@H](O)[C@H]2O)cc1`, the IC50 result in test [1] (hacat) is listed as “Not Active”.

Consider `CO[C@@H]1[C@@H](O)[C@H](C)O[C@@H](OC[C@@]2(O)CO[C@@H](Oc3c(-c4ccc(O)c(O)c4)oc4cc(O)cc(O)c4c3=O)[C@@H]2O)[C@@H]1O`, for which the IC50 in test [1] (setting [9]) is 19100 nM; in the test with PANC-1 [2] it was 20000 nM; with DU-145, 22000 nM; in test [3], > 100000 nM.

Consider `CC(=O)O[C@H]1[C@H](Oc2c(-c3ccc(O)cc3)oc3cc(O)cc(O)c3c2=O)O[C@@H](C)[C@H](O)[C@H]1O`, for which the IC50 entry in test [1] (hacat) is “Not Active”.

In the case of `C[C@@H]1O[C@@H](Oc2c(-c3ccc(O)cc3)oc3cc(O)cc(O)c3c2=O)[C@H](O)[C@H](O)[C@H]1O` [AFZELIN], the IC50 entry in test [1] (hacat) was “Not Active”.

For the compound `CO[C@@H]1[C@@H](O)[C@H](C)O[C@@H](Oc2c(-c3ccc(O)c(O)c3)oc3cc(O)cc(O)c3c2=O)[C@@H]1O`, the IC50 in test [1] (setting [9]) is 500 nM; with PANC-1 [2], 700 nM; in the test on DU-145, 800 nM; in test [3], > 100000 nM. Moreover, the inhibition result in the test with PANC-1 [4] and in the test with PANC-1 [5] was “Dose-dependent effect” in each case. Also, the inhibition result in the test with PANC-1 [6], with PANC-1 [7] and in the test on PANC-1 [8] was “Active” in each case.

As for `C[C@@H]1O[C@@H](OC[C@H]2O[C@@H](Oc3c(-c4ccc(O)c(O)c4)oc4cc(O)cc(O)c4c3=O)[C@H](O)[C@@H](O)[C@@H]2O)[C@H](O)[C@H](O)[C@H]1O` [RUTIN], the IC50 entry in [1] (hacat) is “Not Active”.

As to `C[C@@H]1O[C@@H](Oc2c(-c3ccc(O)c(O)c3)oc3cc(O)cc(O)c3c2=O)[C@H](O)[C@H](O)[C@H]1O` [QUERCITRIN], the IC50 entry in test [1] (hacat) is recorded as “Not Active”.

`O=c1c(O[C@@H]2O[C@@H](CO)[C@H](O)[C@H]2O)c(-c2ccc(O)cc2)oc2cc(O)cc(O)c12` [JUGLANIN]: the IC50 was 2000 nM in test [1] (setting [9]), 1800 nM with PANC-1 [2], 2400 nM with DU-145 and > 100000 nM in test [3].
